What was measured:
[1] = molecular target: NTS2 (Homo sapiens, UniProt O95665); assay: Calcium imaging assay; assay type: cell-based
Outline: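 HT-29 cells grown overnight on glass slides (5 × 10^5 cells, 37 °C, 5% CO2), loaded 30 min in the dark with 100 μM fluo-8 AM, 0.4% pluronic acid and 2.5 mM probenecid in RPMI. Perfused with bicarbonate-glucose buffer (95% O2/5% CO2, pH 7.4, room temperature), washed 10 min. Test compound 10–11 to 10–5 M by rapid perfusion; levocabastine as positive control. Ex 490/Em 514 nm; ΔF/F (%) vs baseline, normalized to levocabastine stimulation; twice in duplicate, 20 cells analysed.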

[2] = tested on: hNTS2; settings: cited from earlier work
[3] = molecular target: hNTS1; settings: read-out: Ki toward hNTS1; cited from earlier work
[4] = tested on: NTS1; settings: cited from earlier work

Chain of NTS2 (O95665 whole entry, the tested form may be a part): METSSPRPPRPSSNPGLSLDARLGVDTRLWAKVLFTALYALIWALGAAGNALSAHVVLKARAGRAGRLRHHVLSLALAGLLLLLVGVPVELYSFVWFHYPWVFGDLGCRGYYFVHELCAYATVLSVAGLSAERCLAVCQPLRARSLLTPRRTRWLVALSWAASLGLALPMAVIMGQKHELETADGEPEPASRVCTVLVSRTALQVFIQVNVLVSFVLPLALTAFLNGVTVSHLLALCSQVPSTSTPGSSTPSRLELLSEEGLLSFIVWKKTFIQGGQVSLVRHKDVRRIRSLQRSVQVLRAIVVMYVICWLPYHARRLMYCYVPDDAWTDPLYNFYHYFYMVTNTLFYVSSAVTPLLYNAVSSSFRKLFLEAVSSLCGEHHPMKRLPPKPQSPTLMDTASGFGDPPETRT

## C[C@@H]1CN([C@H]2CC[C@](C#N)(c3ccc(F)cc3)CC2)CC[C@]1(C(=O)O)c1ccccc1 [levocabastine]
[1]
  EC50: 118 nM

## H-Lys-Lys-Pro-(D)Trp-Ile-TMSAla-OH [JMV 5504]
[2]
  selectivity index hNTS1/hNTS2: 423
[2]; read-out: Ki toward hNTS2
  Ki: 8.5 nM
[3]
  Ki: 3600 nM
[4]
  hypothermic effect: no hypothermic effect
